The source made the active and inactive calls.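 The calls were made as follows: active = maximum inhibition above 30% at any tested concentration, with a dose response curve fitted; inactive = no inhibition at any dose or no dose response curve.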

This test can be described thus: parental HEK293 potassium flux blockers – cell-based, FluxOR thallium flux, concentration-response, set 2, counter-screen for KCNK9 inhibitor project, SAR follow-up (AID 540324). Put shortly: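 System – parental HEK293 cells lacking KCNK9 expression · Reagent – K+/Tl+ sulfate stimulus, 5x stock · Dosing – Ten-concentration dilution series per compound · Times – dye loading 90 min at room temperature in dark, compound exposure 20 min · Detection – fluorescence of thallium-sensitive FluxOR dye · Repeats – at least two replicates per compound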
(A counterscreen serves to expose hits that act by an unwanted route or on another target.)

As for `COc1ccccc1NC(=O)c1cccc(NC(=O)CC2CCCC2)c1`, the outcome was inactive.

Turning to `COc1ccccc1C(=O)Nc1cccc(NC(=O)c2ccccc2C(C)C)c1`, the outcome was inactive. With `CC(C1CC2CCC1C2)n1c(-c2ccsc2)n[nH]c1=S` (stereo not given), the result was inactive.

As to `O=C(Nc1cccc(NC(=O)c2ccco2)c1)c1ccccc1`, the result was inactive.

In the case of `CCOc1ccccc1NC(=O)c1cccc(NC(=O)c2cccc(Cl)c2)c1`, the result was inactive.

For `CCOc1ccccc1NC(=O)c1cccc(C(=O)NC2CCCC2)c1`, the outcome was inactive. In the case of `Cc1cccc(C(=O)Nc2cccc(NC(=O)c3ccc(C(F)(F)F)cc3)c2)c1` it was “inactive”.

With `O=C(Nc1cccc(NC(=O)c2cccc(Cl)c2)c1)c1ccccc1`, the result was inactive. Take `COc1cccc(C(=O)Nc2cccc(NC(=O)c3cccc(C)c3)c2)c1`: the outcome was inactive. For `Cc1cccc(C(=O)Nc2cccc(NC(=O)c3ccc(C(C)(C)C)cc3)c2)c1`, the outcome was inactive. `CCOc1ccccc1NC(=O)c1cccc(NC(=O)c2ccccc2C)c1`: the outcome was inactive. As to `CCOc1ccccc1NC(=O)c1cccc(NC(=O)c2cccc(OC)c2)c1`, the result was inactive. With `Cc1cccc(C(=O)Nc2cccc(NC(=O)c3ccc(Cl)cc3)c2)c1` the entry was “inactive”; with `CCOc1ccccc1NC(=O)c1cccc(NC(=O)c2ccc(OC)cc2)c1`, “inactive”. Take `Cc1cccc(C(=O)Nc2cccc(NC(=O)c3ccccc3C(F)(F)F)c2)c1`: the result was inactive. As to `CCOc1ccccc1C(=O)Nc1cccc(NC(=O)C2CCCC2)c1`, the result was inactive. `O=C(Nc1cccc(NC(=O)c2ccccc2C(F)(F)F)c1)c1ccccc1`: the result was inactive. Consider `COc1ccccc1C(=O)Nc1cccc(NC(=O)c2ccccc2OC(F)(F)F)c1`, for which the result was inactive. Turning to `COc1ccc(-c2n[nH]c(=S)n2C(C)C2CC3CCC2C3)cc1` (stereo not given), the result was inactive. Turning to `COc1ccccc1NC(=O)c1cccc(NC(=O)C2CCCCC2)c1`, the result was inactive.

`COc1ccccc1-c1n[nH]c(=S)n1C(C)C1CC2CCC1C2` (stereo not given): the result was inactive. As for `CC(C1CC2CCC1C2)n1c(-c2ccco2)n[nH]c1=S` (stereo not given), the outcome was inactive. On to `COc1ccccc1C(=O)Nc1cccc(NC(=O)c2ccccc2C)c1`, for which the outcome was inactive. As to `COc1ccccc1C(=O)Nc1cccc(NC(=O)c2ccccc2)c1`, the result was inactive.

In the case of `CCOc1ccccc1NC(=O)c1cccc(NC(=O)c2ccc(Cl)cc2)c1`, the result was inactive. In the case of `CC(c1ccco1)n1c(-c2ccoc2)n[nH]c1=S` (stereo not given), the outcome was inactive. Turning to `Cc1ccccc1C(=O)Nc1cccc(NC(=O)c2ccccc2)c1`, the result was inactive.

Regarding `CC(C1CC2CCC1C2)n1c(-c2ccoc2)n[nH]c1=S` (stereo not given), the result was inactive. `S=c1[nH]nc(-c2ccco2)n1CC1CCCCC1`: the result was inactive.

For the molecule `COc1ccccc1NC(=O)c1cccc(NC(=O)C2CCCC2)c1`, the result was inactive. In the case of `Cc1cccc(C(=O)Nc2cccc(NC(=O)c3ccccc3OC(F)(F)F)c2)c1` it was “inactive”. With `Cc1cccc(C(=O)Nc2cccc(NC(=O)c3ccccc3Cl)c2)c1` the entry was “inactive”; with `CC(C1CC2CCC1C2)n1c(-c2ccc(Cl)cc2)n[nH]c1=S` (stereo not given), “inactive”. Consider `COc1ccccc1C(=O)Nc1cccc(NC(=O)c2ccccc2OC)c1`, for which the outcome was inactive. `CCOc1ccccc1NC(=O)c1cccc(NC(=O)c2cccc(C)c2)c1`: the outcome was inactive.

Values taken from PubChem BioAssay AID540324 (Johns Hopkins Ion Channel Center, 2011).
